The source made the active and inactive calls. No cut-off for these calls is given here. *1 amine or outer side, *2 acyl side, *3 side chain or, on linkers, in order; H or OH if unused. Where a SMILES comes first, the peptide text is derived from it. Bridges are numbered along the chain shown (N, C = ends). [ ]: non-standard residue; d: D form. hTyr = N[C@@H](CCc1ccc(O)cc1)C(=O)O; NMeA = CN[C@@H](C)C(=O)O; CO = O=C([*:1])[*:2]
Columns and labels:
[1] = target: T1, Trypsin (Homo sapiens, UniProt P07477+P07478+P35030); assay: Inhibition of trypsin (unknown origin) using benzoyl-L-arginine-p-nitroanilide hydrochloride as substrate preincubated for 5 mins before substrate addition measured after 30 mins; format: protein assay
Summary of the method: (§1)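 Trypsin stock 1 mg/mL in 0.05 M Tris-HCl/100 mM NaCl/1 mM CaCl2, pH 7.5. Substrate in 1:9 DMSO/Tris buffer. Samples from 1 mg/mL DMSO stocks. Enzyme and sample are preincubated in buffer at 37 °C for 5 min. Substrate is then added and kinetics are read at 405 nm, 37 °C, for 30 min. Percent inhibition is taken against a DMSO vehicle control.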

[2] = target: T1, Trypsin; assay: Inhibition of trypsin (unknown origin) using benzoyl-L-arginine-p-nitroanilide hydrochloride as substrate preincubated at 45.5 uM for 5 mins before substrate addition measured after 30 mins; format: protein assay; summary of the method: as §1
[3] = target: T2, Prothrombin (Homo sapiens, UniProt P00734); assay: Inhibition of thrombin (unknown origin) using z-Gly-Pro-Arg-4MbetaNA-acetate as substrate preincubated at 45.5 uM for 20 mins before substrate addition measured after 20 mins
Summary of the method: (§2)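 Thrombin stock 0.5 mg/mL in 0.2 M Tris-HCl, pH 8. Substrate stock 0.5 mg/mL in water. Test samples from 1 mg/mL DMSO stocks. Enzyme and sample are preincubated in buffer at 25 °C for 20 min. Substrate is then added and kinetics are read at 405 nm, 25 °C, for 20 min. Percent inhibition is taken against a DMSO-only control.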

[4] = target: T2, Prothrombin; assay: Inhibition of thrombin (unknown origin) using z-Gly-Pro-Arg-4MbetaNA-acetate as substrate preincubated for 20 mins before substrate addition measured after 20 mins; summary of the method: as §2

inhibition [2]	inhibition [3]	IC50 [1] [µM]	SMILES	inhibition [1]	also measured
–	inactive	9.5	CC(C)C[C@@H](NC(=O)[C@H](O)Cc1ccc(O)c(Cl)c1)C(=O)N1[C@H](C(=O)NCCCCNC(=N)N)C[C@@H]2CC[C@@H](OS(=O)(=O)O)C[C@@H]21	–	–
–	–	30.8	N=C(N)NCCCCNC(=O)[C@@H]1C[C@@H]2CC[C@@H](O)C[C@@H]2N1C(=O)[C@H](Cc1ccccc1)NC(=O)[C@@H](O)Cc1ccc(O)c(Cl)c1	–	IC50 [4]: 15.5 µM
inactive	inactive	–	CC[C@H](C)[C@@H]1NC(=O)[C@H](NC(=O)N[C@@H](CCCNC(=N)N)C(=O)O)CCCCNC(=O)[C@H](Cc2ccccc2)NC(=O)[C@H](C)N(C)C(=O)[C@H](CCc2ccc(O)cc2)NC1=O ({Arg-CO}-[dK]I[hTyr][NMeA]F; lactam 1-C)	–	–
inactive	inactive	–	NC(=O)[C@@H]1C[C@@H]2CC[C@H](O)C[C@@H]2N1C(=O)[C@@H](Cc1ccc(O)cc1)NC(=O)[C@H](O)Cc1ccc(O)cc1	–	–

More lines, now with the values behind:

SMILES	inhibition [2]	inhibition [3]	IC50 [1] [µM]	inhibition [1]	also measured
CC[C@H](C)[C@@H]1NC(=O)[C@H](Cc2ccccc2)N(C)C(=O)[C@H]([C@@H](C)CC)N2C(=O)[C@H](CC[C@H]2O)NC(=O)[C@H](CCCNC(=N)N)NC(=O)[C@@H](NC(=O)[C@@H](COS(=O)(=O)O)OS(=O)(=O)O)[C@@H](C)OC1=O	–	–	–	Active	–
NC(=O)[C@@H]1C[C@@H]2CC[C@H](O)C[C@@H]2N1C(=O)[C@@H](Cc1ccccc1)NC(=O)[C@H](O)Cc1ccc(O)cc1	inactive	inactive	–	–	–
N=C(N)NCCCCNC(=O)[C@@H]1C[C@@H]2CC[C@@H](O)C[C@@H]2N1C(=O)[C@H](Cc1ccccc1)NC(=O)[C@H](O)Cc1ccc(O)c(Cl)c1	–	inactive	19	–	–
CC[C@H](C)[C@@H]1NC(=O)[C@H](Cc2ccccc2)N(C)C(=O)[C@H]([C@@H](C)CC)N2C(=O)[C@H](CC[C@H]2O)NC(=O)[C@H](CCCNC(=N)N)NC(=O)[C@@H](NC(=O)[C@H](O)COS(=O)(=O)O)[C@@H](C)OC1=O	–	–	–	Active	–
CC[C@H](C)[C@@H]1NC(=O)[C@H](Cc2ccccc2)N(C)C(=O)[C@H]([C@@H](C)CC)N2C(=O)[C@H](CC[C@H]2OC)NC(=O)[C@H](CCCNC(=N)N)NC(=O)[C@@H](NC(=O)[C@@H](COS(=O)(=O)O)OS(=O)(=O)O)[C@@H](C)OC1=O	–	–	–	Active	–
CC(C)C[C@@H](NC(=O)[C@H](O)Cc1cc(Cl)c(O)c(Cl)c1)C(=O)N1[C@H](C(=O)NCCCCNC(=N)N)C[C@@H]2CC[C@@H](OS(=O)(=O)O)C[C@@H]21	–	inactive	7.3	–	–
C=C(C)C(O)CC/C(C)=C/CN(CCCC(C(=O)[O-])[N+](C)(C)C)C(=N)N (stereo not given)	inactive	inactive	–	–	–
CC[C@H](C)[C@@H]1NC(=O)[C@H](Cc2ccccc2)N(C)C(=O)[C@H]([C@@H](C)CC)N2C(=O)[C@H](CC[C@H]2OC)NC(=O)[C@H](CCCNC(=N)N)NC(=O)[C@@H](NC(=O)[C@H](O)COS(=O)(=O)O)[C@@H](C)OC1=O	–	–	–	Active	–
